Among the data in ChEMBL document CHEMBL1151805, “Effect of guggulsterone and cembranoids of Commiphora mukul on pancreatic phospholipase A(2): role in hypocholesterolemia” (J Nat Prod, 2009) are Activity, Ki(app) (mole fraction) and Kd values, retold here.

Active and inactive are the calls of the source. No cut-off for these calls is given here.

Broadly, the Kd is the equilibrium constant for the complex coming apart.

The target in test [1] is T1, Phospholipase A2 (Homo sapiens, UniProt P04054). Briefly: Increase in human pancreatic recombinant 1B PLA2 activity expressed in Escherichia coli assessed as hydrolysis rate of 1,2-dimyristoyl-sn-3-glycerophosphocholine vesicles in absence of cholate. A digest of the protocol: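 pH-stat titration of hydrolysis of sonicated 1 mM DMPC vesicles, started with 2 to 10 pM hPLA2, titrated with 1 mM 2-aminopropanediol base. Buffer was 5 mM CaCl2, 1 mM NaCl, 0.1 mM EDTA, pH 8.0, 24 ± 0.1 °C, under nitrogen. Test compound was present at 0.03 or 0.007 MF.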
Target sequence in this assay (P04054 23-148 limits assumed): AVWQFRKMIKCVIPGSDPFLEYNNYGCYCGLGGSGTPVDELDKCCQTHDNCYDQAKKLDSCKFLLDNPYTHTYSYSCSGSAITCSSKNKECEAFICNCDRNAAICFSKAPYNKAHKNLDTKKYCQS

The target in test [2] is T1, Phospholipase A2. Briefly: Reduction in human pancreatic recombinant 1B PLA2 activity expressed in Escherichia coli assessed as hydrolysis of cholate-activated 1,2-dimyristoyl-sn-3-glycerophosphocholine vesicles.
Target sequence in this assay (P04054 23-148 limits assumed): as above
For test [3], the target named is T1, Phospholipase A2. Description: Apparent inhibition of human pancreatic recombinant 1B PLA2 expressed in Escherichia coli assessed as hydrolysis rate of 1,2-dimyristoyl-sn-3-glycerophosphocholine vesicles in presence of cholate.
Target sequence in this assay (P04054 23-148 limits assumed): as above
The target in test [4] is T1, Phospholipase A2. Briefly: Binding affinity to human pancreatic recombinant 1B PLA2 expressed in Escherichia coli at 100 uM by saturation transfer difference NMR spectroscopy.
Target sequence in this assay (P04054 23-148 limits assumed): as above
The species named for another test is Sus scrofa. Briefly: Binding affinity to pig PLA2 at 100 uM by saturation transfer difference NMR spectroscopy. In short, it runs like this: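 STD NMR at 15 °C in 20 mM bicarbonate in D2O, pH 7.5, with 100 µM ligand and 7 µM pig pancreatic PLA2. Difference of on- and off-resonance irradiation by phase cycling, coadded from 6144 scans.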
Test [5] addresses T1, Phospholipase A2. Briefly: Binding affinity to human pancreatic recombinant 1B PLA2 expressed in Escherichia coli by resonance energy transfer assay in presence of trimethyl-ammonium-diphenylhexatriene. A digest of the protocol: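 Aqueous-phase binding measured as bile-salt quenching of the resonance energy transfer signal from the hPLA2–trimethyl-ammonium-diphenylhexatriene complex. Kd was derived from the quenching.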
Target sequence in this assay (P04054 whole entry): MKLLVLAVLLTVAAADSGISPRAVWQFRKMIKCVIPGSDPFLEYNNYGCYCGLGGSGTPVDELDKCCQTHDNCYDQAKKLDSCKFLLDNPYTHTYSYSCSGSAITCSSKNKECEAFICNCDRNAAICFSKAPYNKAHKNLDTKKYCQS

Test [6] concerns the target T1, Phospholipase A2.
Target sequence in this assay (P04054 23-148 limits assumed): as the sequence (P04054 23-148 limits assumed) above

With `CC1=C\C/C=C(\C)CC/C=C(\C)CC[C@](O)(C(C)C)/C=C\1`, on Phospholipase A2 [1], the result was inactive. The Activity entry on Phospholipase A2 [2] is “Dose-dependent effect”. The Ki(app) (mole fraction) at Phospholipase A2 [3] turned out to be 0.00325.
In the case of `C[C@H](CCC(=O)NCCS(=O)(=O)O)[C@H]1CC[C@H]2[C@@H]3CC[C@@H]4C[C@H](O)CC[C@]4(C)[C@H]3C[C@H](O)[C@]12C`, on Phospholipase A2 [4], the result was Active.
For `C[C@H](CCC(=O)O)[C@H]1CC[C@H]2[C@@H]3[C@H](O)C[C@@H]4C[C@H](O)CC[C@]4(C)[C@H]3CC[C@]12C`, the outcome in the test filed under Sus scrofa and on Phospholipase A2 [4] was Active.
For `C[C@H](CCC(=O)O)[C@H]1CC[C@H]2[C@@H]3[C@H](O)C[C@@H]4C[C@H](O)CC[C@]4(C)[C@H]3C[C@H](O)[C@]12C` [CHOLIC ACID], the outcome in the test filed under Sus scrofa and at Phospholipase A2 [4] was Active. In addition, the Kd at Phospholipase A2 [5] is above 150 µM.
Regarding `C[C@H](CCC(=O)NCCS(=O)(=O)O)[C@H]1CC[C@H]2[C@@H]3[C@@H](O)C[C@@H]4C[C@H](O)CC[C@]4(C)[C@H]3CC[C@]12C` [TAURURSODIOL], the Activity entry at Phospholipase A2 [2] was “Dose-dependent effect”. The Ki(app) (mole fraction) on Phospholipase A2 [3] was determined as 0.000306; at Phospholipase A2 [6], 0.005. Further, at Phospholipase A2 [5], the Kd turned out to be 10 µM.
